Measurements reported in ChEMBL document CHEMBL1142542, “Synthesis, mechanistic studies, and anti-proliferative activity of glutathione/glutathione S-transferase-activated nitric oxide prodrugs” (Bioorg Med Chem, 2008).

Experiments:
[1] = molecular target: Glutathione S-transferase P (Homo sapiens) (UniProt P09211); test: Specific activity of human Glutathione S-transferase P at 50 uM by spectrophotometric analysis in presence of glutathione
Outline: (§1)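 Reaction of 1 mL held 0.1 M phosphate buffer pH 7.4, 1 mM GSH, 50 μM compound and a catalytic amount of GST. GSTA1-1 and GSTM1-1 were purified recombinant enzymes; GSTP1-1 was purified in-house. Enzymes were first checked for activity with CDNB. Reaction started by adding compound, and the absorbance decrease at its maximum was followed at 37 °C. Specific activity came from the change in extinction coefficient.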

[2] = molecular target: Glutathione S-transferase P (Homo sapiens) (UniProt P09211); test: Specific activity of human Glutathione S-transferase P at 50 uM by spectrophotometric analysis in presence of glutathione relative to O2-(2,4-dinitrophenyl) 1-[(4-ethoxycarbonyl)piperazin-1-yl]diazen-1-ium-1,2-diolate; outline: as §1
[3] = molecular target: T1, Glutathione S-transferase A1 (Homo sapiens) (UniProt P08263); test: Specific activity of human recombinant Glutathione S-transferase A1 at 50 uM by spectrophotometric analysis in presence of glutathione; outline: as §1
T1 sequence (whole entry): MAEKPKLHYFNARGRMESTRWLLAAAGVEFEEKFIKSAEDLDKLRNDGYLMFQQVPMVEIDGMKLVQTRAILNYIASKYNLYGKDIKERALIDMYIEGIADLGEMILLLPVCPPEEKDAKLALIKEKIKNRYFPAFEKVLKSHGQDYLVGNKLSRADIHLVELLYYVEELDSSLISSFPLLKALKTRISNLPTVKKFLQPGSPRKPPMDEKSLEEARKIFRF

[4] = molecular target: T1, Glutathione S-transferase A1 (Homo sapiens); test: Specific activity of human recombinant Glutathione S-transferase A1 at 50 uM by spectrophotometric analysis in presence of glutathione relative to O2-(2,4-dinitrophenyl) 1-[(4-ethoxycarbonyl)piperazin-1-yl]diazen-1-ium-1,2-diolate; outline: as §1
[5] = molecular target: T2, Glutathione S-transferase Mu 1 (Homo sapiens) (UniProt P09488); test: Specific activity of human recombinant Glutathione S-transferase Mu 1 at 50 uM by spectrophotometric analysis in presence of glutathione; outline: as §1
T2 sequence (whole entry): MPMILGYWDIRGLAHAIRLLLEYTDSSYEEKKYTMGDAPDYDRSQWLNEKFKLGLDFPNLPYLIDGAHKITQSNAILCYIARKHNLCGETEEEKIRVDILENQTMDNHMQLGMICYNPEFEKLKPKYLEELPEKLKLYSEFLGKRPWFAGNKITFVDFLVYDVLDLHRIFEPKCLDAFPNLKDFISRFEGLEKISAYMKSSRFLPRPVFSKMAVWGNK

[6] = molecular target: T2, Glutathione S-transferase Mu 1 (Homo sapiens); test: Specific activity of human recombinant Glutathione S-transferase Mu 1 at 50 uM by spectrophotometric analysis in presence of glutathione relative to O2-(2,4-dinitrophenyl) 1-[(4-ethoxycarbonyl)piperazin-1-yl]diazen-1-ium-1,2-diolate; outline: as §1
[7] = Stability assessed as nitric oxide release in 0.1 M phosphate buffer at pH 7.4 at 100 to 150 nM measured per mole in presence of glutathione by chemiluminescence analysis; assay type: physicochemical
[8] = Chemical stability assessed as half life in 0.1 M phosphate buffer at 33 uM at pH 7.4 in presence of glutathione; assay type: physicochemical; settings: gsh, pH 7.4, 33 µM
HL-60 = test: Antiproliferative activity against human HL-60 cells after 72 hrs by MTT assay; assay type: functional, cell-based; settings: HL-60, 72 h
Outline: (§2)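 MTT (CellTiter 96) proliferation assay. Seeded at 10⁴ per well and grown 24 h, then given rising compound concentrations in PBS (from 10 mM DMSO stocks) for 72 h. Six repeats per concentration, at least two independent experiments; IC50 reported.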

U-937 = test: Antiproliferative activity against human U937 cells after 72 hrs by MTT assay; assay type: functional, cell-based; settings: U-937, 72 h
Outline: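 Cells seeded at 10⁴ per well and grown 24 h, then exposed 72 h to increasing drug concentrations diluted in PBS from 10 mM DMSO stocks. Growth read by MTT assay. Six repeats per concentration, at least two independent experiments; IC50 reported.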

[9] = Antiproliferative activity against human H441 cells after 72 hrs by MTT assay; assay type: functional, cell-based; settings: NCI-H441, 72 h
A549 = test: Antiproliferative activity against human A549 cells after 72 hrs by MTT assay; assay type: functional, cell-based; settings: A549, 72 h; outline: as §2
[10] = Antiproliferative activity against human HCT 116 cells after 72 hrs by MTT assay; assay type: functional, cell-based; settings: HCT-116, 72 h
HCT-15 = test: Antiproliferative activity against human HCT-15 cells after 72 hrs by MTT assay; assay type: functional, cell-based; settings: HCT-15, 72 h
OVCAR-3 = test: Antiproliferative activity against human OVCAR-3 cells after 72 hrs by MTT assay; assay type: functional, cell-based; settings: OVCAR-3, 72 h
PC-3 = test: Antiproliferative activity against human PC-3 cells after 72 hrs by MTT assay; assay type: functional, cell-based; settings: PC-3, 72 h; outline: as §2
[11] = Antiproliferative activity against human H1395 cells after 72 hrs by MTT assay; assay type: functional, cell-based; settings: NCI-H1395, 72 h
[12] = Antiproliferative activity against human H838 cells after 72 hrs by MTT assay; assay type: functional, cell-based; settings: NCI-H838, 72 h
HT-29 = test: Antiproliferative activity against human HT-29 cells after 72 hrs by MTT assay; assay type: functional, cell-based; settings: HT-29, 72 h
Caco-2 = test: Antiproliferative activity against human Caco-2 cells after 72 hrs by MTT assay; assay type: functional, cell-based; settings: Caco-2, 72 h
OVCAR-5 = test: Antiproliferative activity against human OVCAR5 cells after 72 hrs by MTT assay; assay type: functional, cell-based; settings: OVCAR-5, 72 h
TK-10 = test: Antiproliferative activity against human TK-10 cells after 72 hrs by MTT assay; assay type: functional, cell-based; settings: TK-10, 72 h
[13] = Antiproliferative activity against human 786O cells after 72 hrs by MTT assay; assay type: functional, cell-based; settings: 786-0, 72 h
[14] = Antiproliferative activity against human UO-30 cells after 72 hrs by MTT assay; assay type: functional, cell-based; settings: UO-30, 72 h
[15] = Antiproliferative activity against HREpC cells after 72 hrs by MTT assay; assay type: cell-based; settings: Homo sapiens
Outline: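 Seeded at 10⁴ per well and grown 24 h before dosing. Compounds came from 10 mM DMSO stocks and were diluted in PBS to increasing concentrations. Exposure was 72 h, with MTT growth read-out. Six repeats per concentration, at least two independent experiments; IC50.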

[16] = Antiproliferative activity against human BJ-5ta cells after 72 hrs by MTT assay; assay type: cell-based; settings: hTERT-BJ
Outline: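 10⁴ cells per well, allowed 24 h growth, then exposed 72 h to increasing concentrations added in PBS from 10 mM DMSO stocks. MTT proliferation read-out. Each concentration in six repeats, at least two independent experiments; IC50.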

Chain of Glutathione S-transferase P (Homo sapiens) (P09211 2-210 limits assumed): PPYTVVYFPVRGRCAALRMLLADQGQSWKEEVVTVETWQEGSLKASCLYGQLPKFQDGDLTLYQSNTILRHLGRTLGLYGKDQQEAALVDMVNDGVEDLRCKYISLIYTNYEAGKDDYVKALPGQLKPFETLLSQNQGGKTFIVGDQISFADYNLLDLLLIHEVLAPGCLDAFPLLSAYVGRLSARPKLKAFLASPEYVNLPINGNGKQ

| SMILES | Activity [1] [µmol/min/mg] | Activity [2] | Activity [3] [µmol/min/mg] | Activity [4] | Activity [5] [µmol/min/mg] | Activity [6] | Activity [7] [mol/mol] | IC50 (HL-60) [nM] | IC50 (U-937) [nM] | IC50 [9] [nM] | IC50 (A549) [nM] | IC50 [10] [nM] | IC50 (HCT-15) [nM] | IC50 (PC-3) [nM] | further results |
| --- | --- | --- | --- | --- | --- | --- | --- | --- | --- | --- | --- | --- | --- | --- | --- |
| COC(=O)N1CCN(/[N+]([O-])=N/Oc2ccc([N+](=O)[O-])cc2[N+](=O)[O-])CC1 | 0.98 | 0.72 | 45.1 | 0.68 | 102 | 0.81 | – | – | – | – | – | – | – | – | – |
| CCOC(=O)N1CC(C)N(/[N+]([O-])=N/Oc2ccc([N+](=O)[O-])cc2[N+](=O)[O-])CC1C (stereo unspecified) | 0.14 | 0.1 | 17.6 | 0.27 | 49 | 0.39 | – | – | – | – | – | – | – | – | – |
| CCOC(=O)N1CCCN(/[N+]([O-])=N/Oc2ccc([N+](=O)[O-])cc2[N+](=O)[O-])CC1 | 0.16 | 0.12 | 16.8 | 0.25 | 38 | 0.3 | – | – | – | – | – | – | – | – | – |
| CCOC(=O)N1CCN(/[N+]([O-])=N/Oc2ccc([N+](=O)[O-])cc2[N+](=O)[O-])CC1C (stereo unspecified) | 1.15 | 0.85 | 55.5 | 0.84 | 112 | 0.89 | – | – | – | – | – | – | – | – | – |
| CCOC(=O)N1C(C)CN(/[N+]([O-])=N/Oc2ccc([N+](=O)[O-])cc2[N+](=O)[O-])CC1C (stereo unspecified) | 1.17 | 0.86 | 70.3 | 1.06 | 172 | 1.36 | 1.75 | 4700 | 4900 | 8100 | > 10000 | 9500 | 8200 | > 10000 | t1/2 [8]: 26 min; IC50 (OVCAR-3): 4900 nM |
| CCCOC(=O)N1CCN(/[N+]([O-])=N/Oc2ccc([N+](=O)[O-])cc2[N+](=O)[O-])CC1 | 1.2 | 0.88 | 59 | 0.89 | 126 | 1 | 2 | 1400 | 700 | 2400 | 2400 | 1500 | 1300 | 2000 | t1/2 [8]: 27 min |
| CCOC(=O)N1CCN(/[N+]([O-])=N/Oc2ccc([N+](=O)[O-])cc2[N+](=O)[O-])CC1 | 1.36 | 1 | 66.3 | 1 | 126 | 1 | 1.7 | 200 | 300 | 1000 | 1500 | 700 | 600 | 1100 | IC50 (OVCAR-3): 800 nM; IC50 [11]: 800 nM; IC50 [12]: 4300 nM; IC50 (HT-29): 800 nM; IC50 (Caco-2): 2600 nM; IC50 (OVCAR-5): 1000 nM; IC50 (TK-10): 500 nM; IC50 [13]: 800 nM; IC50 [14]: 900 nM; IC50 [15]: 11300 nM; IC50 [16]: 10000 nM |
| CCOC(=O)N1CCN(/[N+]([O-])=N/Oc2ccc([N+](=O)[O-])cc2[N+](=O)[O-])C(C)C1 (stereo unspecified) | 0.88 | 0.65 | 47 | 0.71 | 110 | 0.87 | – | – | – | – | – | – | – | – | – |
